Values after ≈ are worked out from the molar mass of the structure shown. Active and inactive are the calls of the source. No cut-off for these calls is given here.
Assays:
[1] = biological target: T1, S-adenosylmethionine synthase isoform type-2 (Homo sapiens, UniProt P31153); assay: Inhibition of recombinant human MAT2A expressed in baculovirus infected Sf9 cells assessed as S-adenosyl methionine production using L-methionine as substrate incubated for 60 mins followed by substrate addition and measured after 60 mins
Target sequence in this assay (P31153 whole entry, canonical isoform): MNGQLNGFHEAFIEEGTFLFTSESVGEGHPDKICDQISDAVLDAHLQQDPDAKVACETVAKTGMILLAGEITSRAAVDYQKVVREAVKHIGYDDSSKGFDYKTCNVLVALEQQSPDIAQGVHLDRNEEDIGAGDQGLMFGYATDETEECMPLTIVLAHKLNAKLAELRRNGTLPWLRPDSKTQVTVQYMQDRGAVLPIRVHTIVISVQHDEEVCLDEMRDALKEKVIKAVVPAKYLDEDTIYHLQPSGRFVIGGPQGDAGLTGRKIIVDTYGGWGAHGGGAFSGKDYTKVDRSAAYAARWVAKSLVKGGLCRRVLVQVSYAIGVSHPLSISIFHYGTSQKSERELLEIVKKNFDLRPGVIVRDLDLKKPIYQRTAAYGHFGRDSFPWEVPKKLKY

[2] = biological target: T1, S-adenosylmethionine synthase isoform type-2; assay: Inhibition of recombinant human MAT2A expressed in baculovirus infected Sf9 cells assessed as S-adenosyl methionine production using L-methionine as substrate incubated for 60 mins followed by substrate addition and measured after 60 mins relative to control; set-up: concentration or dose not given beside the values
Target sequence in this assay (P31153 whole entry, looked up, canonical isoform): as the sequence (P31153 whole entry, canonical isoform) above

[3] = Stability in human liver microsomes assessed as extraction ratio; format: ADME, Microsome; conditions: read-out: ERH
HCT-116 = assay: cells; conditions: Homo sapiens, HCT-116, 96 h
cells = conditions: Homo sapiens, HCT-116, 72 h
[4] = biological target: T1, S-adenosylmethionine synthase isoform type-2; assay: Inhibition of MAT2A (unknown origin) enzymatic assay
Target sequence in this assay (P31153 whole entry, canonical isoform): as above

[5] = Solubility of compound at pH 2; format: physicochemical; conditions: buffer
[6] = Solubility of compound at pH 7.4; format: physicochemical; conditions: buffer
[7] = AUC (0 to 12 hrs) in MTAP-null KP4 cells xenografted mouse plasma treated po twice daily; format: ADME, organism-based; set-up: time < 12 hr, route oral; conditions: in vivo
[8] = AUC (0 to 12 hrs) in MTAP-null KP4 cells xenografted mouse measured in tumor treated po twice daily; format: ADME, organism-based, Neoplasm; set-up: time < 12 hr, route oral; conditions: in vivo
[9] = Permeability from apical to basolateral side in human Caco-2 cells; format: ADME, cell-based; conditions: read-out: permeability
[10] = Efflux ratio of apparent permeability from basolateral side to apical side over apical side to basolateral side in human Caco-2 cells; format: ADME, cell-based
[11] = Plasma protein binding in human by ultracentrifugation; format: ADME, cell-free; conditions: read-out: PPB (converted)
Summary of the method: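 Human plasma protein binding was determined by ultracentrifugation.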

[12] = Plasma protein binding in mouse by ultracentrifugation; format: ADME, cell-free; conditions: read-out: PPB (converted)
[13] = Cmax in MTAP-null KP4 cells xenografted mouse measured in tumor treated po twice daily; format: ADME, organism-based, Neoplasm; set-up: route oral
Summary of the method: (§1)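 KP4 MTAP-null xenograft-bearing mice dosed orally twice daily. Cmax was determined in plasma (ng/mL) and tumor (ng/g) after 3 b.i.d. doses.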

[14] = Cmax in MTAP-null KP4 cells xenografted mouse plasma treated po twice daily; format: ADME, organism-based; set-up: route oral; summary of the method: as §1
[15] = Protein binding in human plasma assessed as unbound fraction; format: ADME, cell-free
[16] = biological target: T1, S-adenosylmethionine synthase isoform type-2; assay: Binding affinity to MAT2A (unknown origin) by surface plasmon resonance assay
Summary of the method: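 SPR: His-tagged MAT2A was captured on CM5 chips via covalently coupled penta-anti-His IgG (~16 000 RU), to a capture level of ~7500 RU.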
Target sequence in this assay (P31153 whole entry, canonical isoform): as above

Row | IC50 ([1]; read-out: IC50) [µM] | inhibition [2] | hepatic extraction ratio [3] | SMILES | other results
1 | 0.013 | 94% | 0.36 | COc1ccc(-c2c(Nc3cc[nH]n3)[nH]c3c(-c4ccccc4)c(-c4ccccc4)nn3c2=O)cc1 | IC50 (HCT-116): 892 µM; IC50 (cells): 0.008 µM
2 |  |  |  | Cc1cc(=O)n2nc(C)c(-c3ccccc3)c2[nH]1 | IC50 [4]: 620 µM
3 | 0.011 | 93% | 0.51 | CCOC(=O)n1ccc(Nc2[nH]c3c(-c4ccccc4)c(-c4ccccc4)nn3c(=O)c2-c2ccc(OC)cc2)n1 | IC50 (HCT-116): 0.43 µM; IC50 (cells): 0.015 µM
4 | 0.159 | 96% |  | Cc1[nH]c2c(C3=CCCC3)c(-c3ccccc3)nn2c(=O)c1-c1ccc2ncccc2c1 | 
5 | 0.004 | 92% | 0.55 | O=c1c(-c2ccc3ncccc3c2)c(Nc2cc[nH]n2)[nH]c2c(C3=CCCCC3)c(-c3ccccc3)nn12 | IC50 (HCT-116): 0.073 µM; IC50 (cells): 0.018 µM
6 |  |  |  | Nc1cc(=O)n2nc(-c3ccccc3)c(-c3ccccc3)c2[nH]1 | IC50 ([1]; sf9): Not Active
7 | 0.004 | 88% | 0.7 | CCOC(=O)c1nnc(Nc2[nH]c3c(-c4ccccc4)c(-c4ccccc4)nn3c(=O)c2-c2ccc3ncccc3c2)o1 | 
8 | 0.158 | 85% |  | Cc1[nH]c2c(N3CCCCC3)c(-c3ccccc3)nn2c(=O)c1-c1cscn1 | 
9 | 0.16 | 91% |  | Cc1[nH]c2c(N3CCCCC3)c(-c3ccccc3)nn2c(=O)c1-c1ccncc1 | 
10 | 0.007 | 94% | 0.49 | O=c1c(-c2ccc3ncccc3c2)c(Nc2cc[nH]n2)[nH]c2c(-c3ccccc3)c(-c3ccccc3)nn12 | IC50 (HCT-116): 0.522 µM
11 | 0.083 | 94% | 0.75 | Cc1[nH]c2c(N3CCCCC3)c(-c3ccccc3)nn2c(=O)c1-c1ccc2[nH]c(N)nc2c1 | 
12 | 0.033 | 93% | 0.54 | Cc1[nH]c2c(-c3ccccc3)c(-c3ccccc3)nn2c(=O)c1-c1ccc(O)cc1 | 
13 | 0.028 | 95% |  | COc1ccc(-c2c(Nc3cnccn3)[nH]c3c(C4=CCCCC4)c(-c4ccccc4)nn3c2=O)cc1 | IC50 (HCT-116): 0.409 µM; IC50 (cells): 0.016 µM
14 | 0.007 | 93% | 0.26 | O=c1c(-c2ccc(O)cc2)c(Nc2cc[nH]n2)[nH]c2c(-c3ccccc3)c(-c3ccccc3)nn12 | IC50 (HCT-116): 0.527 µM
15 | 3.66 | 54% |  | CCc1cc(=O)n2nc(-c3ccccc3)c(-c3ccccc3)c2[nH]1 | 
16 | 0.005 | 96% | 0.56 | COc1ccc(-c2c(Nc3cc[nH]n3)[nH]c3c(C4=CCCCC4)c(-c4ccccc4)nn3c2=O)cc1 | IC50 (HCT-116): 0.08 µM; IC50 (cells): 0.021 µM
17 | 0.008 | 93% | 0.83 | Cc1[nH]c2c(N3CCCCC3)c(-c3ccccc3)nn2c(=O)c1-c1ccc2c(c1)OCO2 | 
18 | 78.8 | 63% |  | Cc1cc(=O)n2nc(-c3nccs3)c(-c3ccccc3)c2[nH]1 | 
19 | 7.1 | 79% |  | Cc1cc(=O)n2nc(-c3ccccc3)c(-c3ccccn3)c2[nH]1 | 
20 |  |  |  | Cc1cc(=O)n2nc(C3=CCCCC3)c(-c3ccccc3)c2[nH]1 | IC50 ([1]; sf9): Not Active
21 | 0.66 | 59% |  | Cc1cc(=O)n2nc(-c3ccccc3)c(C3CCCCC3)c2[nH]1 | 
22 | 0.27 | 88% |  | O=c1cc(Nc2cc[nH]n2)[nH]c2c(-c3ccccc3)c(-c3ccccc3)nn12 | 
23 | 0.26 | 85% |  | Cc1cc(=O)n2nc(-c3ccccc3)c(C3=CCCCC3)c2[nH]1 | solubility [5]: < 0.5 µM; solubility [6]: < 0.5 µM; IC50 (HCT-116): 72 µM; IC50 (cells): 0.106 µM

Row | IC50 ([1]; read-out: IC50) [µM] | inhibition [2] | hepatic extraction ratio [3] | SMILES | other results
24 | 0.097 | 95% | 0.16 | Cc1[nH]c2c(-c3ccccc3)c(-c3ccccc3)nn2c(=O)c1-c1ccc2ncccc2c1 | AUC [7]: 1650000 ng·h/g; AUC [8]: 372000 ng·h/g; solubility [5]: 67 µM (≈ 28.7 µg/mL); solubility [6]: 15 µM (≈ 6.43 µg/mL); Papp A→B [9]: 6.75 ×10⁻⁶ cm/s; efflux ratio [10]: 6; fraction unbound [11]: < 0.001; fraction unbound [12]: 0.0003; Cmax [13]: 32300 ng/g; Cmax [14]: 179 µg/mL; fraction unbound [15]: 0.0003
25 | 16.6 | 70% |  | O=c1cc(Nc2ccccc2)[nH]c2c(-c3ccccc3)c(-c3ccccc3)nn12 | 
26 | 0.26 | 86% |  | Cc1cc(=O)n2nc(-c3ccccc3)c(N3CCCCC3)c2[nH]1 | solubility [5]: 61 µM (≈ 18.8 µg/mL); solubility [6]: 13 µM (≈ 4.01 µg/mL)
27 | 50.1 | inactive |  | Cc1cc(=O)n2nc(-c3cn[nH]c3)c(-c3ccccc3)c2[nH]1 | 
28 | 0.68 | 88% |  | Cc1cc(=O)n2nc(-c3ccccc3)c(C3CCCC3)c2[nH]1 | 
29 | 3.66 | 90% |  | Cc1cc(=O)n2nc(-c3ccccc3)c(-c3ccco3)c2[nH]1 | 
30 | 0.15 | 93% |  | Cc1[nH]c2c(N3CCCCC3)c(-c3ccccc3)nn2c(=O)c1-c1ccccc1 | 
31 | 0.102 | 66% |  | Cc1c(-c2ccc(O)cc2)c(=O)n2nc(-c3ccccc3)c(N3CCCCC3)c2n1C | fraction unbound [11]: 0.0154; fraction unbound [15]: 0.0154
32 | 0.057 | 91% |  | Cc1[nH]c2c(N3CCCCC3)c(-c3ccccc3)nn2c(=O)c1-c1ccc(O)cc1 | fraction unbound [11]: 0.001; fraction unbound [15]: 0.0009; IC50 (cells): 0.1 µM
33 | 1.5 | 69% |  | Cc1cc(=O)n2nc(-c3ccccc3)c(-c3ccccc3)c2[nH]1 | Kd [16]: 70 µM; IC50 [4]: 1.5 µM
34 | 0.045 | 92% | 0.79 | Cc1[nH]c2c(N3CCCCC3)c(-c3ccccc3)nn2c(=O)c1-c1ccc2[nH]cnc2c1 | 
35 | 0.066 | 93% | 0.66 | Cc1[nH]c2c(C3CCCCC3)c(-c3ccccc3)nn2c(=O)c1-c1ccc2ncccc2c1 | 
36 | 0.052 | 95% | 0.88 | Cc1[nH]c2c(N3CCCCC3)c(-c3ccccc3)nn2c(=O)c1-c1ccc2ncccc2c1 | 
37 | 0.12 | 61% |  | Cc1c(-c2ccc3ncccc3c2)c(=O)n2nc(-c3ccccc3)c(-c3ccccc3)c2n1C | fraction unbound [11]: 0.009; fraction unbound [15]: 0.009
38 | 1.9 | 76% |  | Cc1cc(=O)n2nc(-c3cccc(F)c3)c(-c3ccccc3)c2[nH]1 | 
39 | 0.01 | 94% | 0.11 | COc1ccc(-c2c(Nc3ccon3)[nH]c3c(C4=CCCCC4)c(-c4ccccc4)nn3c2=O)cc1 | IC50 (HCT-116): 0.812 µM; IC50 (cells): 0.065 µM
40 | 1.31 | 95% |  | Cc1[nH]c2c(N3CCCCC3)c(-c3ccccc3)nn2c(=O)c1-c1cn[nH]c1 | 
41 | 4.11 | 85% |  | CC(=O)Nc1cc(=O)n2nc(-c3ccccc3)c(-c3ccccc3)c2[nH]1 | 
42 | 1.14 | 84% |  | Cc1cc(=O)n2nc(-c3ccccc3)c(C3=CCCC3)c2[nH]1 | IC50 (HCT-116): 82 µM; IC50 (cells): 0.588 µM
43 | 0.007 | 85% | 0.13 | COc1ccc(-c2c(Nc3ccccn3)[nH]c3c(-c4ccccc4)c(-c4ccccc4)nn3c2=O)cc1 | IC50 (HCT-116): 0.793 µM; IC50 (cells): 0.025 µM
44 | 1.5 | 65% |  | Cc1cc(=O)n2nc(-c3ccco3)c(-c3ccccc3)c2[nH]1 | 
45 | 0.025 | 96% |  | Cc1[nH]c2c(C3=CCCCC3)c(-c3ccccc3)nn2c(=O)c1-c1ccc2ncccc2c1 | 
46 | 12.2 | 92% |  | Cc1cc(=O)n2nc(-c3cccc(O)c3)c(-c3ccccc3)c2[nH]1 | IC50 (HCT-116): 75 µM; IC50 (cells): 7.65 µM

From ChEMBL document CHEMBL4834423, “Discovery of AG-270, a First-in-Class Oral MAT2A Inhibitor for the Treatment of Tumors with Homozygous MTAP Deletion” (J Med Chem, 2021)
